The values that follow come from ChEMBL document CHEMBL4842338, “System-oriented optimization of multi-target 2,6-diaminopurine derivatives: Easily accessible broad-spectrum antivirals active against flaviviruses, influenza virus and SARS-CoV-2” (Eur J Med Chem, 2021).

Data set [1] in a line: Cytotoxicity against human Huh-7 cells assessed as reduction in cell viability by Celltiter-Glo luminescent cell viability assay. Type of data set: cell-based. As to conditions: Huh-7 cells. The method, boiled down:
(§1)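 Compound-exposed cells assessed by CellTiter-Glo luminescence versus DMSO control; CC50 from dose-response.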

Data set [2] has as its system dengue virus type 2. Description: Antiviral activity against Dengue virus serotype 2 New Guinea C infected in pre-seeded Huh-7 cells assessed as inhibition of viral replication incubated for 72 hrs by immunodetection based plaque reduction assay. Type of data set: functional, organism-based. As to conditions: Huh-7, 72 h. In general terms: In a plaque reduction assay, fewer plaques than in the control indicate reduced infectivity or spread.

Data set [3] is described as follows: Selectivity index, ratio of CC50 for human Huh-7 cells to IC50 for Dengue virus serotype 2 New Guinea C infected in pre-seeded Huh-7 cells assessed as inhibition of viral replication incubated for 72 hrs by immunodetection based secondary yield reduction assay. Type of data set: toxicity, cell-based. As to conditions: read-out: Selectivity Index.
A short description of data set [4]: Selectivity index, ratio of CC50 for human Huh-7 cells to IC50 for Dengue virus serotype 2 New Guinea C infected in pre-seeded Huh-7 cells assessed as inhibition of viral replication incubated for 72 hrs by immunodetection based plaque reduction assay. Type of data set: toxicity, cell-based. As to conditions: read-out: Selectivity Index.
The test system of data set [5] is Zika virus. Description: Antiviral activity against Zika virus H/PF/2013 infected in pre-seeded Huh-7 cells assessed as inhibition of viral replication incubated for 72 hrs by immunodetection based plaque reduction assay. As to conditions: H/PF/2013, Huh-7, 72 h. Type of data set: functional, organism-based.
Data set [6] can be described thus: Selectivity index, ratio of CC50 for human Huh-7 cells to IC50 for Zika virus H/PF/2013 infected in pre-seeded Huh-7 cells assessed as inhibition of viral replication incubated for 72 hrs by immunodetection based secondary yield reduction assay. Format: toxicity, cell-based. Conditions: read-out: Selectivity Index.
The nature of data set [7]: Selectivity index, ratio of CC50 for human Huh-7 cells to IC50 for West Nile virus lineage 1 (Italy/2009) infected in pre-seeded Huh-7 cells assessed as inhibition of viral replication incubated for 48 hrs by immunodetection based plaque reduction assay. Type of data set: toxicity, cell-based. As to conditions: read-out: Selectivity Index.
A short description of data set [8]: Selectivity index, ratio of CC50 for MDCK cells to IC50 for Influenza A Puerto Rico/8/34/H1N1 infected in MDCK cells. Type of data set: toxicity, cell-based. As to conditions: dog, read-out: Selectivity Index. The method, boiled down: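 MDCK or A549 cells (2.5 × 10⁵/well) infected with A/Puerto Rico/8/34 H1N1 for 1 h at 37 °C, then washed. Compound (0.5–20 μM) added in 2% FBS medium for 24 h, with DMSO final ≤0.2%. Virus in supernatants read by hemagglutination. CC₅₀ by MTT (2 × 10⁴ cells/well, same concentrations, 24 h, absorbance 570 nm). SI = CC₅₀/IC₅₀.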

Data set [9] relates to Influenza A virus. The data set is described as follows: Antiviral activity against Influenza A Puerto Rico/8/34/H1N1 infected in human A549 cells assessed as inhibition of hemagglutinin expression at 20 uM treated for 1 hr during viral absorption followed by infection of fresh cell monolayer of A549 cells with supernatant for 24 hrs by In-cell western assay. Format: functional. As to conditions: A/Puerto Rico/8/1934(H1N1). The method, boiled down:
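A549 cells infected with PR8 H1N1 and given 20 μM compound: 2 h before infection (PRE), 1 h during adsorption (DUR), or 24 h after adsorption (POST); supernatants used to infect fresh monolayers for 24 h; anti-HA in-cell western; RFU as % of untreated infected; 3 replicates from two experiments.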

The subject of data set [10] is Influenza A virus. Description: Antiviral activity against Influenza A Puerto Rico/8/34/H1N1 infected in human A549 cells assessed as inhibition of hemagglutinin expression at 20 uM treated 2 to 6 hrs post infection for 24 hrs followed by infection in fresh monolayer of MDCK cells with supernatant for 24 hrs by time-of-addition assay. Type of data set: functional, organism-based. As to conditions: A/Puerto Rico/8/1934(H1N1), time 2-6 hrs.

The test system of data set [11] is Influenza A virus. The data set is described as follows: Antiviral activity against Influenza A/California/04/2009H1N1 infected in human A549 cells assessed as reduction in viral protein expression at 20 uM treated for 1 hr during viral adsorption followed by staining with anti-Flu antibody observed at 24 hrs post infection by In-cell western assay. Type of data set: functional, organism-based.

Data set [12] concerns Influenza A virus. The data set is described as follows: Antiviral activity against Influenza A/California/04/2009H1N1 infected in human A549 cells assessed as reduction in viral protein expression at 20 uM treated for 24 hr post viral adsorption followed by staining with anti-Flu antibody observed at 24 hrs post infection by In-cell western assay. Type of data set: functional, organism-based.

The test system of data set [13] is Influenza A virus. Description: Antiviral activity against Influenza A virus (A/parrot/Ulster/73(H7N1)) infected in human A549 cells assessed as reduction in viral protein expression at 20 uM treated for 24 hrs post viral adsorption followed by staining with anti-Flu antibody observed at 24 hrs post infection by In-cell western assay. Format: functional, organism-based.

Data set [14] relates to Influenza A virus. The data set is described as follows: Antiviral activity against Influenza A virus (A/parrot/Ulster/73(H7N1)) infected in human A549 cells assessed as reduction in viral protein expression at 20 uM treated for 2 to 6 hrs post infection and measured following infection of MDCK cells with supernatant for 24 hrs by time-of-addition assay. Format: functional, organism-based. As to conditions: time 2-6 hrs.

Data set [15] is described as follows: Toxicity in human A549 cells assessed as effect on host cell membrane. Format: cell-based.
Data set [16] is described as follows: Cytotoxicity against human Huh-7 cells infected with SARS-COV-2 assessed as reduction in cell viability by celltiter-glo luminescent cell viability assay. Type of data set: cell-based. Conditions: Huh-7 cells infected with SARS-COV-2. The procedure, abridged: as §1
(In ATP-based viability assays light output follows the ATP content of the culture.)

Data set [17] is described as follows: Selectivity index, ratio of CC50 for human Huh-7 cells infected with SARS-COV-2 to IC50 for SARS-COV 2 infected in human Huh-7. Conditions: read-out: Selectivity Index. Type of data set: toxicity.
In data set [18] the test system is Caco-2. The data set is described as follows: Cytotoxicity against human Caco2 cells infected with SARS-COV-2 assessed as reduction in cell viability by celltiter-glo luminescent cell viability assay. Format: cell-based. The procedure, abridged:
as §1

The subject of data set [19] is SARS-CoV-2. Description: Antiviral activity against SARS-COV 2 infected in monkey Vero E6 cells assessed as inhibition of viral replication at MOI of 0.01 and incubated after 2 hrs post infection for 48 hrs by direct yield reduction assay. Format: functional, organism-based. Conditions: Severe acute respiratory syndrome coronavirus 2, Vero C1008.
The subject of data set [20] is Calu-3. The data set is described as follows: Cytotoxicity against human Calu-3 cells infected with SARS-COV-2 by celltiter-glo luminescent cell viability assay. Conditions: calu-3. Format: cell-based. The method, boiled down: as §1
The test system of data set [21] is SARS-CoV-2. Description: Antiviral activity against SARS-COV 2 infected in quadruplicate Vero E6 cells with DYRA supernatant assessed as reduction in viral replication at 0.8 uM. Conditions: Severe acute respiratory syndrome coronavirus 2, Vero C1008. Format: functional.
The nature of data set [22]: Inhibition of full length ZIKA virus NS5 RNA dependent RNA polymerase incubated for 10 mins by picogreen staining based fluorescent analysis (Rvb= 1+/-0.2 uM).
Data set [23] relates to Huh-7. Description: Effect on formation of DENV replication complex in human Huh-7 cells assessed as reduction in expression of NS3 at 50 uM measured after 8 to 24 hrs by DAPI staining based confocal microscopy analysis. Type of data set: functional, cell-based. As to conditions: time 8-24 hrs. The procedure, abridged: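 Huh-7 cells (1 × 10⁴) on coverslips infected with DENV-2 (MOI 0.05), treated (100 or 50 μM as listed), fixed in 4% paraformaldehyde at 8, 12, 16, 24 h; anti-NS3/anti-NS5 with Alexa 488/568 secondaries, DAPI; confocal, 5 random fields at 40×; % positive cells; 2-way ANOVA with Dunnett.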

Activity calls are given as the source filed them. No cut-off for these calls is given here.

Usually CC50 stands for the concentration giving 50% cytotoxicity. One may read the IC50 as the concentration that inhibits the measured activity by half. As usually defined, the inhibition is the share of the control response that was lost under treatment. Take `FC(F)(F)c1cccc(Nc2nc(NCCOc3ccccc3)nc3[nH]cnc23)c1`: the CC50 was 200 µM in data set [1], 200 µM in data set [16], 81.3 µM in data set [18] and 120 µM in data set [20]. In addition, the IC50 came out at 0.9 µM in [2], 0.5 µM in [5], 53.4 µM in [19] and 12.8 µM in data set [22]. The values for the selectivity ratio at 72 h in [3], in data set [4] and in [6] were 77, 222 and 182, respectively. For the same molecule, the selectivity ratio at 48 h in [7] was 51. Moreover, the selectivity ratio worked out at 14.5 in data set [8] and 74 in [17]. The inhibition at 20 µM in [9] worked out at 50%. The outcome in [10] was inactive. Also, the result in data set [11], in data set [12], in data set [13], in data set [14] and in [23] was Active. Moreover, the Activity entry in [15] is given as “Toxic”. For the same molecule, the inhibition at 0.8 µM in data set [21] was 83.5%.
